Most compounds without a hit are left out; they make up all but 1.2% or so of the library.
Wee1 stabilizer – Wee1 degradation inhibitors, primary screen, cell-based, HeLa, Wee1K328M-luciferase, luminescence; HeLa Luc-Wee1K328M stability; 100% = proteasome inhibitor MG132 effect; 220,000 compounds, 1.2% hits; Wee1-like protein kinase (Homo sapiens), P30291; reporter increase, % at 5 µM; AID 1321, 2008;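 active = activation above the mean of all tested compounds plus 3 SD, set per screening run, cut at about 8.8% in these data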;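 note: cells exposed to compound for 20 h before luminescence read; 0% = DMSO alone and 100% = MG132 at 30 µM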
Target sequence (P30291 whole entry K328M): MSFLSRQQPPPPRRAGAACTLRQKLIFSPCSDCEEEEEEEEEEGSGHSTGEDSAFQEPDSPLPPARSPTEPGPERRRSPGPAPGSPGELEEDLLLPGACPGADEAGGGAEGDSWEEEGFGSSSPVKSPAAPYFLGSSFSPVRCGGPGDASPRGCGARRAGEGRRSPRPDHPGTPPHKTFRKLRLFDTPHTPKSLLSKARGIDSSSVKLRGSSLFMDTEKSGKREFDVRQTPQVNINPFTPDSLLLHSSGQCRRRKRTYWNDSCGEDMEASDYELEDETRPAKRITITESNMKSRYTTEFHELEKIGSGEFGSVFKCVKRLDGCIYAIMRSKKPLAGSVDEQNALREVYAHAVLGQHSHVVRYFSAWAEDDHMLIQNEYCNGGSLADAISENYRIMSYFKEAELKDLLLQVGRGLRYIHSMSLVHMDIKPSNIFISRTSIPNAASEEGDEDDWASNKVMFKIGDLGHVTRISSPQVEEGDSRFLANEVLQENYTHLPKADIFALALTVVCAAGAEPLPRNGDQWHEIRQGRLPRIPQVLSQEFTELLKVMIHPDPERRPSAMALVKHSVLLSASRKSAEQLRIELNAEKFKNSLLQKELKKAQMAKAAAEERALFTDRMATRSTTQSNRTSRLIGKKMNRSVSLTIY
DNA FID counter – compounds displacing fluorescent DNA intercalator, primary screen, artefact control for HCV NS3 helicase inhibitor project, biochemical, FID fluorescence; DNA fluorescent intercalator displacement; inhibition, % at 7.9 µM; 290,000 compounds, 0.17% hits; AID 1845, 2009; in the data active = inhibition above about 37%;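 note: 0% = vehicle and 100% = reference compound; higher means more ethidium bromide displaced from hairpin DNA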
RBBP9 inh – human RBBP9 inhibitors, primary screen, biochemical, fluorescence polarization, FP-Rh probe, HTS. Serine hydrolase RBBP9 (Homo sapiens), O75884. recombinant RBBP9. inhibition, % at 7.94 µM. 220,000 compounds, 0.2% hits;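 active = inhibition above the campaign mean of all tested compounds plus 3 SD, cut at about 14% in these data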;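 note: plate controls were DMSO wells with RBBP9 for no effect and wells lacking RBBP9 protein for full effect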
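Test system: recombinant human RBBP9. Quantity: 2.5 µM RBBP9 dispensing solution, before mixing. Detection: FP readout at 525/598 nm. Reagent: Serine-hydrolase probe FP-Rh, 375 nM pre-mixing. Measure: % inhibition. Control set: DMSO-treated enzyme wells and wells lacking RBBP9. Buffer or medium: Tris-NaCl-Pluronic buffer, pH 8.0. Times: preincubation 30 min plus labeling 45 min at 25 °C.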
Rad51 HR inh – human RAD51 strand exchange inhibitors, primary screen, biochemical, fluorescence; DNA repair protein RAD51 homolog 1 (Homo sapiens), Q06609; hRad51 DNA strand exchange, fluorescence dequenching; inhibition, % at 10 µM; 200,000 compounds, 0.085% hits;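 active = inhibition above 40% at the single screening dose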;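 note: 0% = DMSO control wells and 100% = blanks with heterologous ssDNA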
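Test system: preformed human Rad51 ssDNA filaments. Compound dosing: single dose, 10 µM final compound. Incubation: filaments 15 min 37 °C, then compound 30 min. Technique: FRET fluorescence dequenching, excitation 485 nm, emission 520 nm. Read-out basis: percent inhibition from fluorescence, normalised to plate control and blank means. Benchmarks: plate controls and plate blanks.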
RBBP9 inh conf – human RBBP9 inhibitors, retest, confirmation, biochemical, fluorescence polarization, FP-Rh probe, triplicate; shares compounds with RBBP9 inh; recombinant RBBP9; inhibition, % at 7.94 µM; 410 compounds, 36% hits;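 active = inhibition above the hit cutoff derived for the primary screen, cut at about 15% in these data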;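 note: 0% = RBBP9 with DMSO and 100% = wells lacking RBBP9 protein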
* marks the source's active call; other numbers are inactive results.

For O=C1C(C2=NC(c3ccccn3)C3C(=O)N(c4ccccc4)C(=O)C23)=C(O)c2ccccc21 (configuration not stated) the results were Wee1 stabilizer -4, DNA FID counter 1, RBBP9 inh 60*, Rad51 HR inh 1 and RBBP9 inh conf 8.
CC(C)(C)N1CCC1C(N)=O (configuration not stated) was read as Wee1 stabilizer 2, DNA FID counter -10, RBBP9 inh 18*, Rad51 HR inh -25 and RBBP9 inh conf 2.
CC(=O)N(C1=C(Cl)C(=O)c2ccccc2C1=O)C1CCCCC1 was read as Wee1 stabilizer 5, DNA FID counter -1, RBBP9 inh 55*, Rad51 HR inh 0 and RBBP9 inh conf 89*.
`O=S(=O)(/N=C(/Nc1ccccc1)C(F)(F)F)c1ccccc1` gave Wee1 stabilizer -4, DNA FID counter 4, RBBP9 inh 3 and Rad51 HR inh -3.
O=C(Nc1cccc(Cl)c1)Nc1sccc1-c1nc2ccccc2s1 was read as Wee1 stabilizer 1, DNA FID counter 2, RBBP9 inh 15*, Rad51 HR inh -12 and RBBP9 inh conf 19*.
Screening Cc1ccc(Cc2cnc(NC(=O)c3cccs3)s2)cc1 returned Wee1 stabilizer 4, DNA FID counter 0, RBBP9 inh -10 and Rad51 HR inh 1.
Screening COc1ccc(OC)c(NC(=O)C2CCN(S(=O)(=O)c3c(C)noc3C)CC2)c1 returned Wee1 stabilizer 4, DNA FID counter -18, RBBP9 inh 16*, Rad51 HR inh 2 and RBBP9 inh conf 7.
Screening CCOC(=O)C1CCN(c2nc(N)c3c(N)nc(SCC(=O)O)cc3c2C#N)CC1 returned Wee1 stabilizer -2, DNA FID counter -14, RBBP9 inh 17*, Rad51 HR inh -59 and RBBP9 inh conf 39*.
COCCCNc1nc2ccccc2nc1NS(=O)(=O)c1cccc(C)c1 was read as DNA FID counter -37.
`COc1ccc(-c2nc(C#N)c(NCCc3ccccc3)o2)cc1` gave Wee1 stabilizer 1, DNA FID counter -2, RBBP9 inh -2 and Rad51 HR inh 0.
Screening Cc1cccnc1Nc1nc(-c2ccc(O)c(O)c2)cs1 returned Wee1 stabilizer 2, DNA FID counter 3, RBBP9 inh 25*, Rad51 HR inh -2 and RBBP9 inh conf 55*.
For O=C(C[n+]1ccc(C(=O)NCCCO)cc1)c1cccc(Br)c1 the results were Wee1 stabilizer -1, DNA FID counter 6, RBBP9 inh 63*, Rad51 HR inh -5 and RBBP9 inh conf 6.
Cc1ccc(C2=Nc3ccccc3SC(c3cccc([N+](=O)[O-])c3)C2)cc1 (configuration not stated) was read as Wee1 stabilizer -1, DNA FID counter -2, RBBP9 inh -10 and Rad51 HR inh 18.
Screening CC(C)NC(=O)CCS(=O)(=O)c1ccc(Br)s1 returned Wee1 stabilizer 1, DNA FID counter -11, RBBP9 inh 18*, Rad51 HR inh 0 and RBBP9 inh conf 3.
For Cc1onc(-c2ccccc2)c1C(=O)N(Cc1ccco1)Cc1cccs1 the results were Wee1 stabilizer 1, DNA FID counter -26, RBBP9 inh -5 and Rad51 HR inh 10.
Screening Cc1ccc(S(=O)(=O)NCCC(=O)N2CCN(Cc3ccccc3)CC2)cc1 returned Wee1 stabilizer 0, DNA FID counter -15, RBBP9 inh 29*, Rad51 HR inh -6 and RBBP9 inh conf 6.
Screening COc1ccc(OC)c(NC(=O)c2cccnc2Sc2cc(C)ccc2C)c1 returned Wee1 stabilizer 3, DNA FID counter -30, RBBP9 inh 41*, Rad51 HR inh -1 and RBBP9 inh conf 2.
For CCOC(=O)c1ccc(NC(=S)Nc2cccc(C)n2)cc1 the results were Wee1 stabilizer -2, DNA FID counter -4, RBBP9 inh -5 and Rad51 HR inh 5.
For CCc1ccc(OC(=O)Nc2ccccc2)cc1 the results were DNA FID counter -6.
Screening Cc1ccc(NC(=O)c2ccc([N+](=O)[O-])o2)c(C)c1 returned Wee1 stabilizer 3, DNA FID counter 1, RBBP9 inh -11 and Rad51 HR inh 23.
`COc1cccc(C2CC(C(F)(F)F)n3ncc(C(=O)NC(C)(C)C)c3N2)c1` (configuration not stated) gave Wee1 stabilizer 4, DNA FID counter -16, RBBP9 inh -9 and Rad51 HR inh 6.
`Cc1cccc(N2CCN(C(=O)c3cc(S(=O)(=O)N(C)C)ccc3N3CCCC3)CC2)c1C` gave Wee1 stabilizer -1, DNA FID counter 0, RBBP9 inh 15*, Rad51 HR inh -9 and RBBP9 inh conf 2.
O=C(NC1CCCCC1)C(c1ccc(F)cc1)N(Cc1ccco1)C(=O)Cn1nnc2ccccc21 (configuration not stated) was read as Wee1 stabilizer -1, DNA FID counter 1, RBBP9 inh -1 and Rad51 HR inh 2.
For COc1ccc(COc2ccc(C3C(S(=O)(=O)c4ccccc4)CON3C)cc2OC)cc1 (configuration not stated) the results were Wee1 stabilizer -1, DNA FID counter -2, RBBP9 inh -9 and Rad51 HR inh 3.
CS(=O)(=O)N1CCC(Oc2ccccc2C(=O)N2CCC[C@H]2CO)CC1 was read as DNA FID counter -8.
Screening CC1=CC(=NOC(=O)/C=C/c2ccccc2)C=C(C)C1=O returned Wee1 stabilizer 1, DNA FID counter 1, RBBP9 inh 17*, Rad51 HR inh -1 and RBBP9 inh conf 79*.
For Cc1ccccc1-n1sc2cc(F)ccc2c1=O the results were Wee1 stabilizer 0, DNA FID counter -1, RBBP9 inh 63*, Rad51 HR inh 17 and RBBP9 inh conf 72*.
`CCOc1cc(/C=C\c2nc(O)c([N+](=O)[O-])c(=O)[nH]2)ccc1OC(C)C` gave DNA FID counter -25.
`COc1ccc(S(=O)(=O)N(CC(=O)NCC2CCCO2)C2CCCCC2)cc1OC` (configuration not stated) gave DNA FID counter -31.
CCOC(=O)C(C)(C)Sc1ncnc2nc[nH]c12 was read as Wee1 stabilizer 0, DNA FID counter -1, RBBP9 inh 16*, Rad51 HR inh -5 and RBBP9 inh conf 8.
Screening Clc1cccc2sc(-c3nnc(-c4ccccc4)o3)c(Cl)c12 returned Wee1 stabilizer -3, DNA FID counter 1, RBBP9 inh 20*, Rad51 HR inh 5 and RBBP9 inh conf 7.
O=C(CCn1cncn1)N1CCCC(N2CCN(c3cccc(C(F)(F)F)c3)CC2)C1 (configuration not stated) was read as DNA FID counter -30.
Screening O=c1c2ccccc2sn1-c1ccccc1 returned Wee1 stabilizer -2, DNA FID counter -4, RBBP9 inh 51*, Rad51 HR inh -3 and RBBP9 inh conf 50*.
Screening Cc1ccc(S(=O)(=O)c2c[nH]c3cc4c(cc3c2=O)OCO4)cc1 returned Wee1 stabilizer 3, DNA FID counter -6 and RBBP9 inh 0.
